In brackets after ≈: the same amount, converted by molar mass.

Broadly, the MIC is the least concentration at which growth counts as inhibited.

One assay concerns Shigella dysenteriae. The assay is described as follows: Antibacterial activity against Shigella dysenteriae after 24 hrs by two-fold serial dilution assay. The format is functional.
A further assay concerns Aspergillus flavus. The assay is described as follows: Antifungal activity against Aspergillus flavus after 24 hrs by two-fold serial dilution assay. The format is functional. The gist of the method:
(§1)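 Twofold serial broth dilution following NCCLS guidance, with Chloromycin, Norfloxacin and Fluconazole as positive controls. MIC in μM is the lowest concentration giving complete inhibition of visible bacterial or fungal growth.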

Assay [1] deals with Staphylococcus aureus. The assay is described as follows: Antibacterial activity against methicillin-resistant Staphylococcus aureus N315 after 24 hrs by two-fold serial dilution assay. The format is functional.
A further assay has as its system Proteus vulgaris. The assay is described as follows: Antibacterial activity against Bacillus proteus ATCC 13315 after 24 hrs by two-fold serial dilution assay. The format is functional. The gist of the method:
as §1

The next assay concerns Micrococcus luteus. Briefly: Antibacterial activity against Micrococcus luteus ATCC 4698 after 24 hrs by two-fold serial dilution assay. The format is functional, NCTC 2665. The essentials:
as §1

The test system of assay [2] is Staphylococcus aureus. Briefly: Antibacterial activity against Staphylococcus aureus ATCC 25923 after 24 hrs by two-fold serial dilution assay. The format is functional. The gist of the method: as §1
Another assay deals with Pseudomonas aeruginosa. The assay is described as follows: Antibacterial activity against Pseudomonas aeruginosa after 24 hrs by two-fold serial dilution assay. The format is functional. The essentials:
as §1

Another assay concerns Candida albicans. Briefly: Antifungal activity against Candida albicans ATCC 76615 after 24 hrs by two-fold serial dilution assay. The format is functional. The gist of the method:
as §1

The test system of another assay is Bacillus subtilis. Briefly: Antibacterial activity against Bacillus subtilis after 24 hrs by two-fold serial dilution assay. The format is functional. The gist of the method:
as §1

In the next assay the test system is Cyberlindnera jadinii. Briefly: Antifungal activity against Candida utilis after 24 hrs by two-fold serial dilution assay. The format is functional. The gist of the method: as §1
The test system of the next assay is Saccharomyces cerevisiae. The assay is described as follows: Antifungal activity against Saccharomyces cerevisiae after 24 hrs by two-fold serial dilution assay. The format is functional. The gist of the method:
as §1

Another assay concerns Pichia norvegensis. The assay is described as follows: Antifungal activity against Candida mycoderma after 24 hrs by two-fold serial dilution assay. The format is functional. The gist of the method: as §1
The subject of assay [3] is Escherichia coli. Briefly: Antibacterial activity against Escherichia coli DH52 after 24 hrs by two-fold serial dilution assay. The format is functional. The essentials:
as §1

The test system of the next assay is Salmonella typhi. Briefly: Antibacterial activity against Bacillus typhi after 24 hrs by two-fold serial dilution assay. The format is functional, Salmonella enterica subsp. enterica serovar Typhi.
In assay [4] the test system is Escherichia coli. The assay is described as follows: Antibacterial activity against Escherichia coli JM109 after 24 hrs by two-fold serial dilution assay. The format is functional. The essentials:
as §1

Where [5] appears, read: Shigella dysenteriae, 24 h, read-out: MIC.
The mark [6] stands for this setting: Aspergillus flavus, 24 h, read-out: MIC.
Where [7] appears, read: Staphylococcus aureus, N315, 24 h, read-out: MIC.
Setting [8] is: Proteus vulgaris, ATCC 13315, 24 h, read-out: MIC.
Setting [9] is: Micrococcus luteus, NCTC 2665, 24 h, read-out: MIC.
Setting [10] is: Staphylococcus aureus, ATCC 25923, 24 h, read-out: MIC.
The mark [11] stands for this setting: Pseudomonas aeruginosa, 24 h, read-out: MIC.
[12] abbreviates: Candida albicans, ATCC 76615, 24 h, read-out: MIC.
[13] abbreviates: Bacillus subtilis, 24 h, read-out: MIC.
[14] abbreviates: Williopsis jadinii, 24 h, read-out: MIC.
[15] abbreviates: Saccharomyces cerevisiae, 24 h, read-out: MIC.
Where [16] appears, read: Pichia norvegensis, 24 h, read-out: MIC.
Where [17] appears, read: Escherichia coli, DH52, 24 h, read-out: MIC.
[18] abbreviates: Salmonella enterica, 24 h, read-out: MIC.
Setting [19] is: Escherichia coli, JM109, 24 h, read-out: MIC.

In the case of `COc1cc(-c2nc3ccccc3n2Cc2cccc(Cl)c2)c2c(c1O)CN1CCc3cc4c(cc3C1C2)OCO4` (stereo not given), the MIC in the assay with Shigella dysenteriae (setting [5]) worked out at 23.6 µM (≈ 13.4 µg/mL); in the assay with Aspergillus flavus (setting [6]) it was 18.9 µM (≈ 10.7 µg/mL); in the assay on Staphylococcus aureus [1] (setting [7]) it was 56.5 µM (≈ 32 µg/mL); in the assay on Proteus vulgaris (setting [8]), 47.1 µM (≈ 26.7 µg/mL); in the assay on Micrococcus luteus (setting [9]), 28.3 µM (≈ 16 µg/mL); with Staphylococcus aureus [2] (setting [10]) it was 23.6 µM (≈ 13.4 µg/mL). The MIC in the assay on Pseudomonas aeruginosa (setting [11]) turned out to be 28.3 µM (≈ 16 µg/mL); in the assay with Candida albicans (setting [12]), 37.7 µM (≈ 21.3 µg/mL); in the assay with Bacillus subtilis (setting [13]), 47.1 µM (≈ 26.7 µg/mL); in the assay with Cyberlindnera jadinii (setting [14]), 9.4 µM (≈ 5.32 µg/mL); in the assay on Saccharomyces cerevisiae (setting [15]) it was 47.1 µM (≈ 26.7 µg/mL); in the assay with Pichia norvegensis (setting [16]), 18.9 µM (≈ 10.7 µg/mL). Further, the values for the MIC with Escherichia coli [3] (setting [17]), in the assay on Salmonella typhi (setting [18]) and with Escherichia coli [4] (setting [19]) were 75.4 µM (≈ 42.7 µg/mL), 4.7 µM (≈ 2.66 µg/mL) and 4.7 µM (≈ 2.66 µg/mL), respectively.

For the compound `COc1ccc(Cn2c(-c3cc(OC)c(O)c4c3CC3c5cc6c(cc5CCN3C4)OCO6)nc3ccccc32)cc1` (stereo not given), the MIC is 57 µM (≈ 32 µg/mL) with Shigella dysenteriae (setting [5]); 23.8 µM (≈ 13.4 µg/mL) in the assay with Aspergillus flavus (setting [6]); 57 µM (≈ 32 µg/mL) with Staphylococcus aureus [1] (setting [7]); 47.5 µM (≈ 26.7 µg/mL) in the assay with Proteus vulgaris (setting [8]); 57 µM (≈ 32 µg/mL) in the assay with Micrococcus luteus (setting [9]); 47.5 µM (≈ 26.7 µg/mL) in the assay on Staphylococcus aureus [2] (setting [10]). The MIC was found to be 38 µM (≈ 21.3 µg/mL) in the assay with Pseudomonas aeruginosa (setting [11]); 38 µM (≈ 21.3 µg/mL) in the assay with Candida albicans (setting [12]); 19 µM (≈ 10.7 µg/mL) in the assay with Bacillus subtilis (setting [13]); 57 µM (≈ 32 µg/mL) with Cyberlindnera jadinii (setting [14]); 38 µM (≈ 21.3 µg/mL) with Saccharomyces cerevisiae (setting [15]); 57 µM (≈ 32 µg/mL) with Pichia norvegensis (setting [16]). In addition, the MIC was 95 µM (≈ 53.4 µg/mL) in the assay on Escherichia coli [3] (setting [17]), 47.5 µM (≈ 26.7 µg/mL) in the assay on Salmonella typhi (setting [18]) and 38 µM (≈ 21.3 µg/mL) in the assay on Escherichia coli [4] (setting [19]).

For `COc1cc(-c2nc3ccccc3n2CCCCCCn2c3ccccc3c3ccccc32)c2c(c1O)CN1CCc3cc4c(cc3C1C2)OCO4.Cl` (stereo not given), the MIC against Shigella dysenteriae was determined as 146.7 µM; with Aspergillus flavus, 293.3 µM; with Staphylococcus aureus [1] it was 586.7 µM; in the assay with Proteus vulgaris, 88 µM; against Micrococcus luteus, 293.3 µM; with Staphylococcus aureus [2], 146.7 µM. The MIC worked out at 469.3 µM in the assay with Pseudomonas aeruginosa; 176 µM in the assay with Candida albicans; 704 µM against Bacillus subtilis; 469.3 µM in the assay on Cyberlindnera jadinii; 469.3 µM with Saccharomyces cerevisiae; 352 µM in the assay with Pichia norvegensis. The MIC in the assay with Escherichia coli [3] came out at 88 µM; in the assay on Salmonella typhi, 73.3 µM; in the assay on Escherichia coli [4], 469.3 µM.

As for `COc1cc(-c2nc3ccccc3n2Cc2ccccc2Cl)c2c(c1O)CN1CCc3cc4c(cc3C1C2)OCO4` (stereo not given), the MIC came out at 28.3 µM (≈ 16 µg/mL) in the assay with Shigella dysenteriae (setting [5]); 11.8 µM (≈ 6.68 µg/mL) in the assay on Aspergillus flavus (setting [6]); 23.6 µM (≈ 13.4 µg/mL) in the assay on Staphylococcus aureus [1] (setting [7]); 47.1 µM (≈ 26.7 µg/mL) with Proteus vulgaris (setting [8]); 23.6 µM (≈ 13.4 µg/mL) in the assay on Micrococcus luteus (setting [9]); 9.4 µM (≈ 5.32 µg/mL) with Staphylococcus aureus [2] (setting [10]). The MIC in the assay with Pseudomonas aeruginosa (setting [11]) worked out at 23.6 µM (≈ 13.4 µg/mL); with Candida albicans (setting [12]), 56.5 µM (≈ 32 µg/mL); in the assay on Bacillus subtilis (setting [13]), 188 µM (≈ 107 µg/mL); in the assay with Cyberlindnera jadinii (setting [14]), 18.9 µM (≈ 10.7 µg/mL); in the assay with Saccharomyces cerevisiae (setting [15]), 23.6 µM (≈ 13.4 µg/mL); in the assay on Pichia norvegensis (setting [16]), 47.1 µM (≈ 26.7 µg/mL). For the same compound, the figures for the MIC in the assay with Escherichia coli [3] (setting [17]), in the assay with Salmonella typhi (setting [18]) and with Escherichia coli [4] (setting [19]) were 23.6 µM (≈ 13.4 µg/mL), 37.7 µM (≈ 21.3 µg/mL) and 4.7 µM (≈ 2.66 µg/mL), respectively.

Consider `COc1cc(-c2nc3ccccc3n2Cc2ccc(Cl)c(Cl)c2)c2c(c1O)CN1CCc3cc4c(cc3C1C2)OCO4` (stereo not given), for which the MIC with Shigella dysenteriae (setting [5]) stood at 44.4 µM (≈ 26.7 µg/mL); in the assay on Aspergillus flavus (setting [6]), 88.8 µM (≈ 53.3 µg/mL); with Staphylococcus aureus [1] (setting [7]), 22.2 µM (≈ 13.3 µg/mL); in the assay on Proteus vulgaris (setting [8]) it was 22.2 µM (≈ 13.3 µg/mL); in the assay with Micrococcus luteus (setting [9]) it was 107 µM (≈ 64 µg/mL); in the assay with Staphylococcus aureus [2] (setting [10]), 35.5 µM (≈ 21.3 µg/mL). Further, the MIC in the assay on Pseudomonas aeruginosa (setting [11]) stood at 35.5 µM (≈ 21.3 µg/mL); in the assay with Candida albicans (setting [12]), 44.4 µM (≈ 26.7 µg/mL); with Bacillus subtilis (setting [13]), 22.2 µM (≈ 13.3 µg/mL); in the assay with Cyberlindnera jadinii (setting [14]), 44.4 µM (≈ 26.7 µg/mL); with Saccharomyces cerevisiae (setting [15]), 26.6 µM (≈ 16 µg/mL); in the assay with Pichia norvegensis (setting [16]), 53.3 µM (≈ 32 µg/mL). Moreover, the figures for the minimal inhibitory concentration (MIC) in the assay with Escherichia coli [3] (setting [17]), with Salmonella typhi (setting [18]) and in the assay with Escherichia coli [4] (setting [19]) were 44.4 µM (≈ 26.7 µg/mL), 53.3 µM (≈ 32 µg/mL) and 44.4 µM (≈ 26.7 µg/mL), respectively.

In the case of `COc1ccc2cc3[n+](cc2c1OC)CCc1cc2c(cc1-3)OCO2` [BERBERINE], the MIC in the assay with Shigella dysenteriae (setting [5]) is 1150 µM; with Aspergillus flavus (setting [6]), 1150 µM; in the assay with Staphylococcus aureus [1] (setting [7]), 230 µM; in the assay on Proteus vulgaris (setting [8]), 688 µM; with Micrococcus luteus (setting [9]), 1380 µM; with Staphylococcus aureus [2] (setting [10]), 1380 µM. The MIC stood at 574 µM with Pseudomonas aeruginosa (setting [11]); 918 µM in the assay with Candida albicans (setting [12]); 1150 µM in the assay with Bacillus subtilis (setting [13]); 574 µM with Cyberlindnera jadinii (setting [14]); 287 µM with Saccharomyces cerevisiae (setting [15]); 287 µM in the assay with Pichia norvegensis (setting [16]). For the same compound, the MIC in the assay on Escherichia coli [3] (setting [17]) amounted to 1150 µM; with Salmonella typhi (setting [18]) it was 459 µM; in the assay with Escherichia coli [4] (setting [19]), 1380 µM.
